# In ChEMBL document CHEMBL1687745 (Antimicrob Agents Chemother, 2009):
# Activity calls are given as the source filed them. The calls are words filed in the database; no cut-off is given here.
# Key:
# Staphylococcus aureus [1] = assay: Antibacterial activity against Staphylococcus aureus Smith infected in Swiss Webster mouse assessed as assessed as protection against microbe-induced mortality at 10 mg/kg, iv administered as single dose 15 mins post bacterial challenge measured 48 hrs post infection; type: functional
# Method in brief: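 Swiss Webster mice (n = 10/group) were challenged i.p. with 8.3 × 10^8 CFU. After 15 min they received a single i.v. dose in 10% dimethyl acetamide–5% dextrose in water (pH 4.0), alongside vehicle and daptomycin (10 mg/kg) controls. Survival was followed for 48 h.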
# Bacillus subtilis [2] = assay: Disruption of bacterial membrane permeability in Bacillus subtilis BD54 using DiSC3 fluorescent dye staining based fluorimetric assay; type: functional, organism-based
# Method in brief: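 B. subtilis BD54 was grown in LB to OD600 0.4–0.5, washed and resuspended to OD600 0.1 in 5 mM HEPES pH 7.4 with 20 mM glucose. Cells were loaded with 1 µM DiSC3(5) for 10 min at room temperature, then 100 mM KCl was added. […] Fluorescence (ex 622/em 670 nm) was read after 5 min in eight wells per condition. DNP at 200 µg/ml served as positive control.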
# Brevibacillus brevis = assay: Antimicrobial activity against Bacillus brevis clinical isolate by broth microdilution method; type: functional
# Method in brief: (§1)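 Broth microdilution. Log-phase cultures (5 × 10^5 CFU/ml) seeded in 96-well plates with compound from 0 to 20 µM or 1% DMSO control. Incubated at 37°C for 16 to 20 h. Growth read as absorbance at 600 nm.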
# Pseudomonas aeruginosa = assay: Antimicrobial activity against Pseudomonas aeruginosa PAO1 by broth microdilution method; type: functional; method in brief: as §1
# Bacillus anthracis [3] = assay: Protection against Bacillus anthracis Sterne spores induced cell death in mouse J774A1 cells assessed as dead cells at 10 uM by Sytox green dye staining assay relative to untreated control; type: functional, J774.A1
# Bacillus anthracis [4] = assay: microbe, parasite or virus in culture; details: Ames
# Bacillus anthracis [5] = assay: Antimicrobial activity against Bacillus anthracis Ames by broth microdilution method in presence of 10% fetal calf serum; type: functional
# Burkholderia mallei = assay: Antimicrobial activity against Burkholderia mallei ATCC 23344 by broth microdilution method; type: functional
# Bacillus subtilis [6] = assay: Inhibition of DNA synthesis in Bacillus subtilis BD54 at 5 X MIC by [3H]thymidine incorporation assay; type: functional, organism-based
# Method in brief: (§2)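 Precursors were [methyl-3H]thymidine (DNA), [5-3H]uridine (RNA), L-[4,5-3H]leucine (protein) and N-acetyl-D-[1-3H]glucosamine (cell wall). Samples taken over time, precipitated with equal volume of ice-cold 20% TCA, filtered on glass fibre, and counted. cpm plotted against time.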
# Enterococcus faecalis [7] = assay: Antimicrobial activity against Enterococcus faecalis 29212 clinical isolate by broth microdilution method; type: functional
# Bacillus anthracis [8] = assay: Antimicrobial activity against Bacillus anthracis Vollum clinical isolate by broth microdilution method; type: functional
# [9] = system: Mycolicibacterium smegmatis; assay: Antimicrobial activity against Mycobacterium smegmatis 700009 by broth microdilution method; type: functional; method in brief: as §1
# Bacillus licheniformis = assay: Antimicrobial activity against Bacillus licheniformis clinical isolate by broth microdilution method; type: functional
# [10] = Cytotoxicity against human HeLa cells after 3 days by MTS assay in presence of 10% fetal calf serum; type: cell-based
# Bacillus anthracis [11] = assay: microbe, parasite or virus in culture; details: Ames; remark: listed apart in the source
# Klebsiella pneumoniae = assay: Antimicrobial activity against Klebsiella pneumoniae 5657 by broth microdilution method; type: functional; method in brief: as §1
# [12] = system: Mycolicibacterium smegmatis; assay: Antimicrobial activity against Mycobacterium smegmatis 35798 by broth microdilution method; type: functional; method in brief: as §1
# Bacillus subtilis [13] = assay: Inhibition of cell wall synthesis in Bacillus subtilis BD54 at 5 X MIC by N-acetyl-D-[1-3H] glucosamine incorporation assay; type: functional; method in brief: as §2
# Bacillus anthracis [14] = assay: Inhibition of spore germination in Bacillus anthracis Sterne spores at MIC after 4 hrs; type: functional, organism-based
# Staphylococcus aureus [15] = assay: Antimicrobial activity against Staphylococcus aureus by broth microdilution method; type: functional; method in brief: as §1
# Yersinia pestis = assay: Antimicrobial activity against Yersinia pestis by broth microdilution method; type: functional
# Bacillus anthracis [16] = assay: Antimicrobial activity against Bacillus anthracis Sterne spores by broth microdilution method; type: functional
# Staphylococcus aureus [17] = assay: Antimicrobial activity against methicillin-resistant Staphylococcus aureus clinical isolate by broth microdilution method; type: functional
# Bacillus anthracis [18] = assay: Protection against Bacillus anthracis Sterne spores induced cell death in mouse J774A1 cells assessed as live viable cells at 10 uM by Sytox green dye staining assay relative to untreated control; type: functional, J774.A1
# Escherichia coli = assay: Antimicrobial activity against Escherichia coli J53 clinical isolate by broth microdilution method; type: functional
# Bacillus subtilis [19] = assay: Antimicrobial activity against Bacillus subtilis clinical isolate by broth microdilution method; type: functional
# Burkholderia cepacia = assay: Antimicrobial activity against Burkholderia cepacia clinical isolate by broth microdilution method; type: functional; method in brief: as §1
# Enterococcus faecium = assay: Antimicrobial activity against vancomycin-resistant Enterococcus faecium B42762 by broth microdilution method; type: functional
# Enterococcus faecalis [20] = assay: Antimicrobial activity against vancomycin-resistant Enterococcus faecalis ATCC 51575 by broth microdilution method; type: functional
# Bacillus subtilis [21] = assay: Inhibition of RNA synthesis in Bacillus subtilis BD54 at 5 X MIC by [5-3H]uridine incorporation assay; type: functional; method in brief: as §2
# Bacillus pumilus = assay: Antimicrobial activity against Bacillus pumilus clinical isolate by broth microdilution method; type: functional; method in brief: as §1
# Staphylococcus aureus [22] = assay: Antimicrobial activity against Staphylococcus aureus ATCC 25923 by broth microdilution method; type: functional; method in brief: as §1
# Staphylococcus aureus [23] = assay: Antimicrobial activity against methicillin-resistant Staphylococcus aureus 1094 by broth microdilution method; type: functional
# Bacillus anthracis [24] = assay: Antimicrobial activity against Bacillus anthracis Sterne vegetative cells by broth microdilution method; type: functional
# Priestia megaterium = assay: Antimicrobial activity against Bacillus megaterium clinical isolate by broth microdilution method; type: functional
# [25] = system: Burkholderia pseudomallei; assay: Antimicrobial activity against Burkholderia pseudomallei DD503 by broth microdilution method; type: functional
# Enterococcus faecalis [26] = assay: Antimicrobial activity against Enterococcus faecalis clinical isolate by broth microdilution method; type: functional; method in brief: as §1
# [27] = system: Mycolicibacterium smegmatis; assay: Antimicrobial activity against Mycobacterium smegmatis 19420 by broth microdilution method; type: functional; method in brief: as §1
# [28] = system: Burkholderia thailandensis; assay: Antimicrobial activity against Burkholderia thailandensis by broth microdilution method; type: functional
smiles,measurement,setting,value
CCCCCCCCCC(=O)N[C@@H](Cc1c[nH]c2ccccc12)C(=O)N[C@H](CC(N)=O)C(=O)N[C@@H](CC(=O)O)C(=O)N[C@@H]1C(=O)NCC(=O)N[C@@H](CCCN)C(=O)N[C@@H](CC(=O)O)C(=O)N[C@H](C)C(=O)N[C@@H](CC(=O)O)C(=O)NCC(=O)N[C@H](CO)C(=O)N[C@@H]([C@H](C)CC(=O)O)C(=O)N[C@@H](CC(=O)c2ccccc2N)C(=O)O[C@@H]1C,survival at 10 mg/kg,Staphylococcus aureus [1],80%
O=[N+]([O-])c1ccc(O)c([N+](=O)[O-])c1,Activity,Bacillus subtilis [2],Active
c1cc2cc(-c3ccc4cc(-c5ccc6oc(C7=NCCN7)cc6c5)[nH]c4c3)[nH]c2cc1C1=NCCN1,MIC,Brevibacillus brevis,0.2 µg/mL
same,MIC,Pseudomonas aeruginosa,> 80 µg/mL
same,Activity,Bacillus anthracis [3],24%
same,MBC,Bacillus anthracis [4],2.8 µg/mL
same,MIC,Bacillus anthracis [4],1.4 µg/mL
same,MIC,Bacillus anthracis [5],1.4 µg/mL
same,MIC,Burkholderia mallei,> 9.7 µg/mL
same,inhibition,Bacillus subtilis [6],Active
same,MIC,Enterococcus faecalis [7],0.1 µg/mL
same,MBC,Bacillus anthracis [8],0.4 µg/mL
same,MIC,Bacillus anthracis [8],0.4 µg/mL
same,MIC,[9],< 0.1 µg/mL
same,MIC,Bacillus licheniformis,1.4 µg/mL
same,CC50 at 72 h,[10],17 µg/mL
same,MBC,Bacillus anthracis [11],1.2 µg/mL
same,MIC,Bacillus anthracis [11],0.2 µg/mL
same,MIC,Klebsiella pneumoniae,16 µg/mL
same,MIC,[12],< 0.1 µg/mL
same,inhibition (INH),Bacillus subtilis [13],40%
same,inhibition,Bacillus anthracis [14],inactive
same,MIC,Staphylococcus aureus [15],0.7 µg/mL
same,MIC,Yersinia pestis,9.7 µg/mL
same,MIC,Bacillus anthracis [16],0.4 µg/mL
same,MIC,Staphylococcus aureus [17],2.8 µg/mL
same,Activity,Bacillus anthracis [18],75%
same,MIC,Escherichia coli,1.4 µg/mL
same,MIC,Bacillus subtilis [19],0.4 µg/mL
same,MIC,Burkholderia cepacia,22 µg/mL
same,MIC,Enterococcus faecium,0.1 µg/mL
same,MIC,Enterococcus faecalis [20],0.1 µg/mL
same,inhibition (INH),Bacillus subtilis [21],40%
same,MIC,Bacillus pumilus,0.4 µg/mL
same,MIC,Staphylococcus aureus [22],0.3 µg/mL
same,MIC,Staphylococcus aureus [23],0.5 µg/mL
same,MIC,Bacillus anthracis [24],0.7 µg/mL
same,MIC,Priestia megaterium,0.4 µg/mL
same,MIC,[25],> 9.7 µg/mL
same,MIC,Enterococcus faecalis [26],0.7 µg/mL
same,MIC,[27],0.1 µg/mL
same,MIC,[28],2.8 µg/mL
